{"source": "PubChem BioAssay AID2178", "about": "(The Scripps Research Institute Molecular Screening Center, 2009)", "note": "The campaign covered roughly 2,400 compounds. Fewer than 10 were called active. Only a sample is shown. A number with no mark means an inactive call.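 Rule for the calls: active = average inhibition across replicates above the hit cutoff set in the earlier primary screen; inactive = the rest.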", "data": [{"biological_target": "Procathepsin L (Homo sapiens) (UniProt P07711)", "sequence (P07711 whole entry, looked up)": "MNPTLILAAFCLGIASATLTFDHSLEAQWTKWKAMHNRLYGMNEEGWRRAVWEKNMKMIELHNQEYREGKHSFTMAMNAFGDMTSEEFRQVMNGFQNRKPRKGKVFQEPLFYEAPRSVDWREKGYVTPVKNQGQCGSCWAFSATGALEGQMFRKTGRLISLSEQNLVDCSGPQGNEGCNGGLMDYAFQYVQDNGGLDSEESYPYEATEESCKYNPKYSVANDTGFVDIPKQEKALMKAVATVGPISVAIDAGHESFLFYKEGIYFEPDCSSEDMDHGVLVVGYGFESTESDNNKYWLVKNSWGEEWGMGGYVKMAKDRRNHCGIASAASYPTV", "assay": "cathepsin L1 inhibitors, retest, confirmation, counter-screen for PFM18AAP inhibitor project, biochemical, QFRET, triplicate (AID 2178);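 note: 0% = median of test compound wells and 100% = Z-Phe-Ala-diazomethylketone 1 µM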", "details": "purified cathepsin L1, Z-Leu-Arg-MCA fluorescence; at 5.96 µM; hits give high values", "in_short": "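System: Purified cathepsin L1 | Amount: Enzyme 1.5 µg/mL before substrate addition | Also added: Z-Leu-Arg-MCA fluorogenic substrate | Incubation: Enzyme-compound preincubation 30 min, substrate reaction 90 min, 25 °C | Technique: MCA fluorescence measured at substrate addition and at 90 min | Measure: Percent inhibition from fluorescence change | Replicates: Triplicate wells per compound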", "units": {"inhibition": "%"}, "values": [{"compound": "CCN(CC)c1ccc(NC(=O)CCc2nnc3ccc(N4CCCCC4)nn23)c(C)c1", "inhibition": 1.25}, {"compound": "c1ccc2sc(NN=C3CCCC3)nc2c1", "inhibition": 0.11}, {"compound": "Cc1ccc(S(=O)(=O)N/N=C\\c2cc3c(cc2[N+](=O)[O-])OCO3)cc1", "inhibition": -3.66}, {"compound": "Cc1csc(NC(=O)NC2(C(F)(F)F)Oc3ccccc3O2)n1", "inhibition": -4.56}, {"compound": "Cn1c(SCC(=O)N/N=C/c2ccc(O)c(O)c2)nc2ccccc21", "inhibition": -2.42}, {"compound": "O=C(O)CCn1c(O)c(C=C2N=c3ccccc3=N2)sc1=S", "inhibition": 2.67}, {"compound": "NC(=O)c1c(NC(=O)CSc2nnc(-c3ccco3)n2N)sc2c1CCCC2", "inhibition": -6.97}, {"compound": "O=C(Nn1cnnc1)c1cc(Cl)ccc1Cl", "inhibition": -2.58}, {"compound": "CC(C)C1N=C2c3ccccc3N=C(SCC(=O)c3ccc(O)c(O)c3)N2C1=O", "note": "(stereo not drawn)", "inhibition": 6.47}, {"compound": "COc1ccc(OCc2nnc3n2N=C(c2ccccc2)C(CC(=O)O)S3)cc1", "note": "(stereo not drawn)", "inhibition": 0.71}, {"compound": "Cc1ccc(C)c(NC(=O)NNC(=O)c2ccc3ccccc3c2O)c1", "inhibition": -3.43}, {"compound": "CNC(=S)NNC(=O)c1ccc(N(C)C)cc1", "inhibition": 3.16}, {"compound": "CCN(CC)c1ccc(/C=N/Nc2nc(C)cc(C)n2)c(O)c1", "inhibition": 4.21}, {"compound": "COc1ccc(OCc2n[nH]c(=S)n2N)cc1", "inhibition": -6.49}, {"compound": "Cc1cc(C)nc(Nc2ncn[nH]2)n1", "inhibition": -0.26}, {"compound": "O=C(Oc1ccc(Br)cc1C(=S)N1CCOCC1)c1cccc([N+](=O)[O-])c1", "inhibition": -0.38}, {"compound": "Cc1ccc(-c2ccc(/C=C(\\C#N)C(N)=S)o2)c([N+](=O)[O-])c1", "inhibition": -0.99}, {"compound": "O=C(CN1CCN(c2ccc(O)cc2)CC1)Nc1ccc(-c2ccccc2)cc1", "inhibition": -1.37}, {"compound": "Oc1ccc(/C=N/Nc2ccc(C(F)(F)F)cn2)cc1O", "inhibition": -2.87}, {"compound": "CCCc1nc2ccccc2c(=O)n1/N=C/c1ccc(O)c(O)c1", "inhibition": -0.21}, {"compound": "Cc1cc(C)nc(NNC2=CC(=O)CC(C)(C)C2)n1", "inhibition": -3.35}, {"compound": "CCN(CC)c1ccc2oc(=O)c(C)nc2c1", "inhibition": -1.42}, {"compound": "COc1c(O)ccc2c1CN1CCc3cc4c(cc3C1C2)OCO4", "note": "(stereo not drawn)", "inhibition": -3.11}, {"compound": "CC(C)(C)c1nnc(N/N=C/c2ccc(O)cc2)n(N)c1=O", "inhibition": -5.72}, {"compound": "Oc1ccc(/C=N/NC2=NCCCCC2)c(O)c1", "inhibition": 1.65}, {"compound": "CC(C)(C)C(=O)OCc1nc(-c2ccc(O)c(O)c2)cs1", "inhibition": -4.53}, {"compound": "NC(=S)N/N=C/c1coc2cc(Cl)ccc2c1=O", "inhibition": 1.96}, {"compound": "CCn1ccnc1CNC(=O)CC1C(=O)NCCN1Cc1ccc(F)cc1Cl", "note": "(stereo not drawn)", "inhibition": -3.42}, {"compound": "COc1cc(/C=N/NC(=S)Nc2cccnc2)cc(OC)c1O", "inhibition": -3.45}, {"compound": "Cn1c(=O)[nH]c(=O)c2c1[nH]c(=S)n2Cc1ccccc1", "inhibition": -1.96}, {"compound": "CC1CCN(C(=O)c2ccc3c(c2)NC(=O)CN3)CC1", "inhibition": -3.71}, {"compound": "O=C(O)c1cccc(NC(=S)N/N=C/c2c[nH]c3ccccc23)c1", "inhibition": -2.87}, {"compound": "O=C(Nc1cccc([N+](=O)[O-])c1)Nn1cnnc1", "inhibition": -5.02}, {"compound": "COc1cc(/C=N\\Nc2ccc([N+](=O)[O-])cn2)ccc1OCC(=O)O", "inhibition": 6.51}, {"compound": "CC(C)c1ccc(NC(=S)NNc2ccc(Cl)c(C(=O)O)c2)cc1", "inhibition": -5.45}, {"compound": "Cc1nc2ccc(S(=O)(=O)NCC(=O)O)cc2s1", "inhibition": -0.46}, {"compound": "O=C(CSc1ncn[nH]1)Nc1ccnc2ccccc12", "inhibition": -0.72}, {"compound": "CCOc1cccc(/C=N/NC(=S)NCCN2CCOCC2)c1O", "inhibition": 3.05}, {"compound": "CCOc1ccc(C2C3=C(CCCC3=O)N(CC(=O)O)C3=C2C(=O)CCC3)cc1", "inhibition": 0.31}, {"compound": "COc1cc(/C=C2/C(=O)NN(c3cccc(Cl)c3)C2=O)cc(Br)c1O", "inhibition": -3.26}, {"compound": "O=C(CO/N=C/c1ccccc1O)NNC(=O)c1ccccc1Cl", "inhibition": -40.2}, {"compound": "COc1ccc2c(c1)C(C)=CC(C)(C)N2C(=O)Nc1ccccc1", "inhibition": 0.44}, {"compound": "Oc1ccc(N2CCN(C(=S)NCc3ccccc3)CC2)cc1", "inhibition": 0.35}, {"compound": "Cc1ccc2nc(-c3cccc(Br)c3)cc(C(=O)Nn3cnnc3)c2c1", "inhibition": -9.17}, {"compound": "CN(C)c1ccc(C(CC(=O)O)C(=O)O)cc1", "note": "(stereo not drawn)", "inhibition": -7.14}, {"compound": "CC(OC(=O)c1ccc2noc(-c3ccccc3)c2c1)C(N)=O", "note": "(stereo not drawn)", "inhibition": 2.03}, {"compound": "NC(=O)C1CCN(C(=O)/C(=C/c2ccco2)NC(=O)c2ccccc2)CC1", "inhibition": -6.56}, {"compound": "Cc1cccc(NC(=O)c2sc3nc(N4CCOCC4)c4c(c3c2N)CCCC4)c1", "inhibition": -1.63}, {"compound": "CSc1n[nH]c(=S)n1N", "inhibition": -0.69}, {"compound": "CC(C)(C)NC(=O)C(c1ccncc1)N(C(=O)CNC(=O)c1ccco1)c1ccc2c(c1)OCO2", "note": "(stereo not drawn)", "inhibition": -6.31}, {"compound": "Cc1nc2nc[nH]n2c(=O)c1C/C=C/c1ccccc1", "inhibition": -4.98}, {"compound": "COc1ccc(N/C=C(\\C2OC(=O)c3ccccc32)[N+](=O)[O-])cc1", "note": "(stereo not drawn)", "inhibition": -5.34}, {"compound": "c1ccc2c(c1)OCC(c1nn3cnnc3s1)O2", "note": "(stereo not drawn)", "inhibition": 2.86}, {"compound": "COc1cc(/C=N/Nc2nn3cnnc3c3ccccc23)cc(OC)c1OC", "inhibition": 3.85}, {"compound": "ClC1(Cl)CC1CSc1ncn[nH]1", "note": "(stereo not drawn)", "inhibition": -4.69}, {"compound": "S=c1[nH]nc2c3c4c(sc3ncn12)CCCC4", "inhibition": -1.23}, {"compound": "Cc1ccc(-c2noc(CC(c3ccccc3)c3ccccc3)n2)cc1", "inhibition": 2.35}, {"compound": "CC(/C=C/C1(O)C(C)CC(=O)CC1(C)C)OC1OC(CO)C(O)C(O)C1O", "note": "(stereo not drawn)", "inhibition": -6.26}, {"compound": "Cc1cc2c(C)nc(N/N=C/c3ccccc3)nc2o1", "inhibition": 3.67}, {"compound": "O=C1CCCCN1CCCC(=O)N1CCCC(Nc2ccc(F)cc2)C1", "note": "(stereo not drawn)", "inhibition": -1.53}, {"compound": "O=c1nc(N/N=C/c2ccco2)cn[nH]1", "inhibition": 8.33}, {"compound": "O=C(COc1ccc([N+](=O)[O-])cc1Cl)Nn1cnnc1", "inhibition": -1.51}, {"compound": "O=C(Nc1ccccc1Cl)Nn1cnnc1", "inhibition": -5.2}]}]}
